From ChEMBL document CHEMBL5032510, “Identification of Novel Fused Heteroaromatics-Based MALT1 Inhibitors by High-Throughput Screening to Treat B Cell Lymphoma” (J Med Chem, 2021)
Active and inactive are the calls of the source. The calls are words filed in the database; no cut-off is given here.

Key:
[1] = system: OCI-Ly1; experiment: Induction of apoptosis in human OCI-Ly1 cells assessed as increase in cleaved caspase 3 level at 2 to 5 uM measured after 12 hrs by Western blot analysis; assay type: functional, cell-based; conditions: dose 2-5 µM
How it was run: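 HBL1, TMD8 or OCI-LY1 cells were exposed to DMSO or compound for 12 h. Cleaved PARP and caspase-3 were probed by western blot with HRP-conjugated secondary antibodies and chemiluminescent detection. Each lane held 20−75 μg total protein.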

[2] = Induction of apoptosis in human HBL1 cells assessed as dead cells at 5 uM measured after 24 hrs by Annexin V-FITC/ Propidium iodide staining based flow cytometry (reference value: 2.32%); assay type: functional
[3] = system: TMD8; experiment: Induction of apoptosis in human TMD8 cells assessed as dead cells at 5 uM measured after 24 hrs by Annexin V-FITC/ Propidium iodide staining based flow cytometry (reference value: 0 %); assay type: functional
[4] = Induction of apoptosis in human HBL1 cells assessed as late apoptotic cells at 2 uM measured after 24 hrs by Annexin V-FITC/ Propidium iodide staining based flow cytometry (reference value: 4.77%); assay type: functional
[5] = Clearance in CD-1 mouse at 1 mg/kg, iv by LC-MS/MS analysis; assay type: ADME, organism-based; conditions: in vivo
How it was run: (§1)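 Compound formulated in 5% DMSO + 5% Tween-80 in 90% saline and given to male ICR (CD-1) mice (n = 9) at 10 mg/kg po, 1 mg/kg ip or 1 mg/kg iv. Blood was drawn via the jugular vein at set time points and held on ice. Plasma was separated by centrifugation and stored at −80 °C before PK parameters were derived.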

[6] = system: OCI-Ly1; experiment: Induction of apoptosis in human OCI-Ly1 cells assessed as dead cells at 10 uM measured after 24 hrs by Annexin V-FITC/ Propidium iodide staining based flow cytometry (reference value: 0.365%); assay type: functional
[7] = Half life in CD-1 mouse at 1 mg/kg, iv by LC-MS/MS analysis; assay type: ADME, organism-based; conditions: in vivo; how it was run: as §1
[8] = Oral bioavailability in CD-1 mouse at 10 mg/kg by LC-MS/MS analysis; assay type: ADME, organism-based; conditions: in vivo
How it was run: (§2)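 Male ICR (CD-1) mice (n = 9). Compound formulated in 5% DMSO + 5% Tween-80 in 90% saline and dosed 10 mg/kg po, 1 mg/kg ip or 1 mg/kg iv. Blood drawn from the jugular vein at set time points and held on ice. Plasma separated by centrifugation and stored at −80 °C before parameter derivation.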

[9] = Induction of apoptosis in human HBL1 cells assessed as early apoptotic cells at 5 uM measured after 24 hrs by Annexin V-FITC/ Propidium iodide staining based flow cytometry (reference value: 4.85%); assay type: functional
[10] = Induction of apoptosis in human HBL1 cells assessed as early apoptotic cells at 2 uM measured after 24 hrs by Annexin V-FITC/ Propidium iodide staining based flow cytometry (reference value: 4.85%); assay type: functional
[11] = target: T1, Mucosa-associated lymphoid tissue lymphoma translocation protein 1 (Homo sapiens) (UniProt Q9UDY8); experiment: Inhibition of MALT1 in human TMD8 cells assessed as decrease in RelB substrate cleavage at 8 uM preincubated for 30 mins followed by proteosome inhibitor MG-132 addition and measured after 2 hrs by Western blot analysis; assay type: cell-based; conditions: time 2.5 hrs
T1 sequence (whole entry): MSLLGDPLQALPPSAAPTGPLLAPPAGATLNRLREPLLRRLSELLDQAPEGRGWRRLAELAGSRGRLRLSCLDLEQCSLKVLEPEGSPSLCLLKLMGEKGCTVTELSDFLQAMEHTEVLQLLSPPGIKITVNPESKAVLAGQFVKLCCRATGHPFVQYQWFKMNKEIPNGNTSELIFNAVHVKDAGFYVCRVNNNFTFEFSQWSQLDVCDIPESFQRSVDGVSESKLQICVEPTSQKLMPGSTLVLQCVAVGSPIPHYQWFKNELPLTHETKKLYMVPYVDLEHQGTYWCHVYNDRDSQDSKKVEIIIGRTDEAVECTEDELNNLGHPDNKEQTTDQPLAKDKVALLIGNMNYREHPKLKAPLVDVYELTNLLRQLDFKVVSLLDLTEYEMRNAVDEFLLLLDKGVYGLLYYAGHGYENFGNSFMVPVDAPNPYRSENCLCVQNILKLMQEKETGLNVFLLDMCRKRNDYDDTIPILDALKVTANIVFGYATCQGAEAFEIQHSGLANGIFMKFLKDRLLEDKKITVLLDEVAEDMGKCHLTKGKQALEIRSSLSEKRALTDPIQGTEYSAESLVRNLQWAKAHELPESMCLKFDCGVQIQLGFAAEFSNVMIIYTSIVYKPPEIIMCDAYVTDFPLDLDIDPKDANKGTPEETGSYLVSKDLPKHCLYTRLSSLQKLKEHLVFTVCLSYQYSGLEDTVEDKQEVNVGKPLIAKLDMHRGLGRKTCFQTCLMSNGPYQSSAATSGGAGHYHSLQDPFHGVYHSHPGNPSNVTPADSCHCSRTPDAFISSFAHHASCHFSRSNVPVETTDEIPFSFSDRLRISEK
How it was run: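 Cells were grown in RPMI with 10% FBS, 2 mM glutamine and 10 mM HEPES at 37 °C, 5% CO₂. Pretreated 30 min with compound (4 and 8 μM), then 10 μM MG-132 for 2 h. 20−75 μg total protein run on SDS-PAGE, blotted to PVDF, probed for RelB, detected by HRP chemiluminescence. β-actin was the loading control.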

[12] = Apparent volume of distribution in CD-1 mouse at 1 mg/kg, iv by LC-MS/MS analysis; assay type: ADME, organism-based; conditions: in vivo, read-out: Vz; how it was run: as §1
[13] = AUC (0 to t) in CD-1 mouse at 1 mg/kg, ip by LC-MS/MS analysis; assay type: ADME, organism-based; parameters: dose 1 mg/kg; conditions: in vivo; how it was run: as §1
[14] = Half life in CD-1 mouse at 1 mg/kg, ip by LC-MS/MS analysis; assay type: ADME, organism-based; conditions: in vivo; how it was run: as §1
[15] = Toxicity in NCG mouse xenografted with human TMD8 cells assessed as emaciation at 30 mg/kg/day, ip measured for 13 days; conditions: in vivo, 312 h
[16] = MRT (0 to t) in CD-1 mouse at 1 mg/kg, ip by LC-MS/MS analysis; assay type: ADME, organism-based; conditions: in vivo; how it was run: as §2
[17] = Induction of apoptosis in human HBL1 cells assessed as dead cells at 10 uM measured after 24 hrs by Annexin V-FITC/ Propidium iodide staining based flow cytometry (reference value: 2.32%); assay type: functional
[18] = system: TMD8; experiment: Induction of apoptosis in human TMD8 cells assessed as late apoptotic cells at 2 uM measured after 24 hrs by Annexin V-FITC/ Propidium iodide staining based flow cytometry (reference value: 2.19%); assay type: functional
[19] = Tmax in CD-1 mouse at 10 mg/kg, po by LC-MS/MS analysis; assay type: ADME, organism-based; conditions: in vivo; how it was run: as §2
[20] = AUC (0 to t) in CD-1 mouse at 1 mg/kg, iv by LC-MS/MS analysis; assay type: ADME, organism-based; parameters: dose 1 mg/kg; conditions: in vivo; how it was run: as §1
[21] = MRT (0 to t) in CD-1 mouse at 10 mg/kg, po by LC-MS/MS analysis; assay type: ADME, organism-based; conditions: in vivo; how it was run: as §2

Structure (SMILES): COc1ccc(OC)c(NC(=O)c2sc(=S)n(-c3ccc(C(F)(F)F)cc3)c2NC(=O)CCl)c1
- Activity [1]: inactive
- Activity [2]: 1.8%
- Activity [3]: 0.422%
- Activity [4]: 5.5%
- clearance [5]: 14.1 mL/min/kg
- Activity [6]: 0.337%
- half-life [7]: 4.6 h
- bioavailability [8]: 110%
- Activity [9]: 42.1%
- Activity [10]: 6.78%
- inhibition [11]: Active
- Vd [12]: 4.82 L/kg
- AUC(0-t) [13]: 732 ng·h/mL
- half-life [14]: 4.5 h
- Activity [15]: Non-Toxic
- MRT last [16]: 5.95 h
- Activity [17]: 1.04%
- Activity [18]: 2.54%
- Tmax [19]: 3 h
- AUC(0-t) [20]: 1010 ng·h/mL
- MRT last [21]: 5.62 h
